PMC9924264 (Journal of Medicinal Chemistry, 2023)
Each block holds one molecule with its values, some of them ahead of it.

Experiments:
BMPR2 kinase domain [1] = target: T1, BMPR2 kinase domain (Homo sapiens, UniProt Q13873); experiment: BMPR2 Kinase-Glo kinase inhibition assay; format: biochemical; details: for fold loss of BMPR2 potency: compared to parent CDD-1115 (CDD-1280: relative to CDD-1281)
T1 sequence (Q13873 188-517): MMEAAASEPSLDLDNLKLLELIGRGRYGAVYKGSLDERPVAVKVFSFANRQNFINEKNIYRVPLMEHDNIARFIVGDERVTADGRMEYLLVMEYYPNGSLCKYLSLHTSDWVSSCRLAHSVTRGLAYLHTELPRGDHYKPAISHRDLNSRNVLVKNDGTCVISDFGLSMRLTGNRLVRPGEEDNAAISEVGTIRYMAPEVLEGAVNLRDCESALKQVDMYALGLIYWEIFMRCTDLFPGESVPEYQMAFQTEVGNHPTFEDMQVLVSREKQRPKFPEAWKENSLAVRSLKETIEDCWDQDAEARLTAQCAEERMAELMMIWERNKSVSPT
How it was run: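 Recombinant human BMPR2 kinase domain (aa188-517, C-terminal His-tag) expressed in E. coli and purified by affinity, anion-exchange and size-exclusion chromatography. Substrate-free ATPase end-point assay: 10 μM ATP, 0.02% Tween-20, kinase buffer, 30 min at 30 °C. Enzyme level optimized for linear initial velocity. Leftover ATP read by luciferase luminescence, with no-kinase controls. Kiapp from modified Morrison equation fit to normalized fractional activity, no inhibition mode assumed.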

BMPR2 kinase domain [2] = target: T1, BMPR2 kinase domain; experiment: Thermal shift assay; format: binding; details: 50 μM compound; BMPR2 alone Tm 52.1 °C
How it was run: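 Purified BMPR2 kinase domain (1 μg) in 50 mM Tris–HCl pH 7.5, 150 mM NaCl with 50 μM test compound and 5× SYPRO Orange. Heated 20 to 95 °C, fluorescence read every 10 s. Tm taken from the unfolding curve; three technical replicates averaged.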

ACVRL1 (ALK1) = ACVRL1 (ALK1) (Homo sapiens, UniProt P37023); experiment: ThermoFisher SelectScreen LanthaScreen assay; format: binding; details: ALK1, text
Chain of ACVRL1 (ALK1) (P37023 22-503): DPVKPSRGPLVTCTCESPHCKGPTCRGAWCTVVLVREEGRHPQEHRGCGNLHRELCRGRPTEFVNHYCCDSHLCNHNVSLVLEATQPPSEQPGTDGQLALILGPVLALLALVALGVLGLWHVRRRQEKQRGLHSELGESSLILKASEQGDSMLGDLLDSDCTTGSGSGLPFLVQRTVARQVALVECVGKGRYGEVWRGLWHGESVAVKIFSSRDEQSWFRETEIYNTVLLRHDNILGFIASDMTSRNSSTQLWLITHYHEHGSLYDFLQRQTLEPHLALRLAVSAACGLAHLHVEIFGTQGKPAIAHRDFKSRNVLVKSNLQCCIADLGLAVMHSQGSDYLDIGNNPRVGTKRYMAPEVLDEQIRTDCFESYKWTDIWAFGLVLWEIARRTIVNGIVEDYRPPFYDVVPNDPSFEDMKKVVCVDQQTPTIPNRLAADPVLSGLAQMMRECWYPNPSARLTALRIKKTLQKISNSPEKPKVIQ

ACVR1 (ALK2) = target: T2, ACVR1 (ALK2) (Homo sapiens, UniProt Q04771); experiment: ThermoFisher SelectScreen LanthaScreen assay; format: binding; details: ALK2, text
T2 sequence (Q04771 21-509): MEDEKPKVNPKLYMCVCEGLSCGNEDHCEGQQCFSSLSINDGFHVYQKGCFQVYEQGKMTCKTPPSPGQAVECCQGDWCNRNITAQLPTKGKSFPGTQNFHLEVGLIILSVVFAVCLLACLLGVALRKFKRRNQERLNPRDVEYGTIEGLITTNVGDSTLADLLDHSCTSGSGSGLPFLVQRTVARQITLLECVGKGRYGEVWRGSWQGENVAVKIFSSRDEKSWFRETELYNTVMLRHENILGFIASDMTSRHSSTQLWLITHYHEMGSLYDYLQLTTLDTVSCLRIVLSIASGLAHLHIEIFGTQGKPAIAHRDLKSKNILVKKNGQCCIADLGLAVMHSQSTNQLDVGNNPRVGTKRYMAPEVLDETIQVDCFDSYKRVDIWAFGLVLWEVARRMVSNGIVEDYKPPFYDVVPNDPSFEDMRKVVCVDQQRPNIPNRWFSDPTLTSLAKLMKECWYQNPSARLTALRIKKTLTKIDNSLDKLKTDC

BMPR1A (ALK3) = BMPR1A (ALK3) (Homo sapiens, UniProt P36894); experiment: ThermoFisher SelectScreen LanthaScreen assay; format: binding
Chain of BMPR1A (ALK3) (P36894 24-532): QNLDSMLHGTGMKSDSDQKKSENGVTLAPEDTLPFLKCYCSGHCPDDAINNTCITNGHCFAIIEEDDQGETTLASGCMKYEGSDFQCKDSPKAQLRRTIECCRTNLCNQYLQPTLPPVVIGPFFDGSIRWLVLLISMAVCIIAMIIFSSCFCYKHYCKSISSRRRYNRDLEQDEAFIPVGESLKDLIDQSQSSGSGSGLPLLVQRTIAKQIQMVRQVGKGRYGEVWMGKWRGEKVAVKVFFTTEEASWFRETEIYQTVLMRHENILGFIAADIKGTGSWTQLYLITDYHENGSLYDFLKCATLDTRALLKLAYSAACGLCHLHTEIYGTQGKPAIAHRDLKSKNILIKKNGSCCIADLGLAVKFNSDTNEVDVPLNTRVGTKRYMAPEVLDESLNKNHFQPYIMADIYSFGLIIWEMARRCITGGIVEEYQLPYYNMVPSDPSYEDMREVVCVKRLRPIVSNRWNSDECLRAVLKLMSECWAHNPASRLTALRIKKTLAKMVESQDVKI

ACVR1B (ALK4) = target: T3, ACVR1B (ALK4) (Homo sapiens, UniProt P36896); experiment: ThermoFisher SelectScreen Z’-LYTE assay; format: biochemical; details: N/A = not active
T3 sequence (P36896 24-505): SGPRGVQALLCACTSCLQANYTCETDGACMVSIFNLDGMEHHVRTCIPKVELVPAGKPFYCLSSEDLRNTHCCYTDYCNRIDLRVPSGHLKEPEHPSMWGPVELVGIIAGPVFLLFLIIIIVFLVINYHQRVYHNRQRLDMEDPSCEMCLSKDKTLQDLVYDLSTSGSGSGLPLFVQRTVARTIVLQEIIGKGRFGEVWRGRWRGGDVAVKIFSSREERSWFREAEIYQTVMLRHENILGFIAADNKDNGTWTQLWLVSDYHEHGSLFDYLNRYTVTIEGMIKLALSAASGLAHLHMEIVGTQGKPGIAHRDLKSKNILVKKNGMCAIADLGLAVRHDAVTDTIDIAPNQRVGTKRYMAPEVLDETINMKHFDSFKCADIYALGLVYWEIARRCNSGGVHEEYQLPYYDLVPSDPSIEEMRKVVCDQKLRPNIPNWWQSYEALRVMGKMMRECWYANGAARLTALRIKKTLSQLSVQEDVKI

TGFBR1 (ALK5) = target: T4, TGFBR1 (ALK5) (Homo sapiens, UniProt P36897); experiment: ThermoFisher SelectScreen LanthaScreen assay; format: binding
T4 sequence (P36897 34-503): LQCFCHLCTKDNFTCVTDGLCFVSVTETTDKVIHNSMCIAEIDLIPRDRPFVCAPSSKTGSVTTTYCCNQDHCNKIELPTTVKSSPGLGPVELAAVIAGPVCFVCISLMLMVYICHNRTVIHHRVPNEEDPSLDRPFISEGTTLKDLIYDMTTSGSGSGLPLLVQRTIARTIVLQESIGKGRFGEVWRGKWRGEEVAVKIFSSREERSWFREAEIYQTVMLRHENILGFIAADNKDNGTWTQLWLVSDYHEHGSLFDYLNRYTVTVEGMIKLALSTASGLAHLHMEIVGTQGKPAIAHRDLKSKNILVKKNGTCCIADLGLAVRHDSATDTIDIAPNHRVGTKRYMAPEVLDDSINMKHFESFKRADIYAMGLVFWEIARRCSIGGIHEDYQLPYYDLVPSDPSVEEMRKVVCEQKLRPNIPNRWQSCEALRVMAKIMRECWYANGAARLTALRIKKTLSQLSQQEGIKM

BMPR1B (ALK6) = BMPR1B (ALK6) (Homo sapiens, UniProt O00238); experiment: ThermoFisher SelectScreen LanthaScreen assay; format: binding
Chain of BMPR1B (ALK6) (O00238 14-502): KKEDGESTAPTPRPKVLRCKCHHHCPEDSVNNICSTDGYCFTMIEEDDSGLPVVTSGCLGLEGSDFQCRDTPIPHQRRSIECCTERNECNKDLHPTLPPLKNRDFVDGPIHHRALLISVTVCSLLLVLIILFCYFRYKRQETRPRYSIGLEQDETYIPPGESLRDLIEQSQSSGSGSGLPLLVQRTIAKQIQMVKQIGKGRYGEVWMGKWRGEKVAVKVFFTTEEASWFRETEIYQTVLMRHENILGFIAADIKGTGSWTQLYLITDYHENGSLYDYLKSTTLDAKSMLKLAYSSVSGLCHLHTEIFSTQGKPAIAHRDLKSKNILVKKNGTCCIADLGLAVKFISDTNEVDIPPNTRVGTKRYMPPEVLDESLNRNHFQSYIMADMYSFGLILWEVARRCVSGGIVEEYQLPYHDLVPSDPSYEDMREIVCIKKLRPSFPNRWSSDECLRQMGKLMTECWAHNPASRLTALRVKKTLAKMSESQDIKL

TGFBR2 = TGFBR2 (Homo sapiens, UniProt P37173); experiment: ThermoFisher SelectScreen LanthaScreen assay; format: binding
Chain of TGFBR2 (P37173 23-567): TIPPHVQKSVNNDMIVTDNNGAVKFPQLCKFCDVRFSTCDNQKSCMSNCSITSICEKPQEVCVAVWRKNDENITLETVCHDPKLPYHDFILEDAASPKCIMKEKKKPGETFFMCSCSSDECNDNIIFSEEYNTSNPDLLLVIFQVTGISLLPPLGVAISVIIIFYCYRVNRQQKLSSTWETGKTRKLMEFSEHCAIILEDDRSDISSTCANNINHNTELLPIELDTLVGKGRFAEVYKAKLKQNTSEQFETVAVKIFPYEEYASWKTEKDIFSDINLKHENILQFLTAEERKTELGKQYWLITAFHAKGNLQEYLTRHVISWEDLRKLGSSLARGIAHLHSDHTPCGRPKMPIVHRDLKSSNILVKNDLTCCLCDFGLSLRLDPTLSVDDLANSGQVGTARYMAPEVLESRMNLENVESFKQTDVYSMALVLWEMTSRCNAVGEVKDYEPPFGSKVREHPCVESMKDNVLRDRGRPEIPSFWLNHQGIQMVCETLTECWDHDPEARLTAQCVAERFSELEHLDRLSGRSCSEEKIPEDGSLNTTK

ACVR2A = ACVR2A (Homo sapiens, UniProt P27037); experiment: ThermoFisher SelectScreen LanthaScreen assay; format: binding; details: N/A = not active
How it was run: (§1)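 Outsourced kinase profiling in TR-FRET binding format, measuring displacement of a tight-binding tracer from the kinase by test compound. IC50 reported.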

ACVR2B = ACVR2B (Homo sapiens, UniProt Q13705); experiment: ThermoFisher SelectScreen LanthaScreen assay; format: binding; details: N/A = not active
Chain of ACVR2B (Q13705 19-512): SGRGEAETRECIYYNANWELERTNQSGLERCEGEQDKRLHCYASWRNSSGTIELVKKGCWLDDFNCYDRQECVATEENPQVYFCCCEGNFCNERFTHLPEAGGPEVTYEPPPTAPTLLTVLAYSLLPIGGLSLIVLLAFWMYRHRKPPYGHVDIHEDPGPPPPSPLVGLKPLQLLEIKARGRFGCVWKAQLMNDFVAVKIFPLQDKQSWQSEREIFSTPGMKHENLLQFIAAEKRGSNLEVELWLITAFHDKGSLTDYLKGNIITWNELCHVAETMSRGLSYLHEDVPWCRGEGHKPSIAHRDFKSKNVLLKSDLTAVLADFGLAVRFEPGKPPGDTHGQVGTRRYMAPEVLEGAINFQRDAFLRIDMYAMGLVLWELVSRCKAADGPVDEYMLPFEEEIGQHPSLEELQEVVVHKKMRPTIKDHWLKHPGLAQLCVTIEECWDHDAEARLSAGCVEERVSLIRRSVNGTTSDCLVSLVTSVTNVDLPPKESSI
How it was run: as §1

[3] = tested on: pSMAD1/5 in human umbilical vein endothelial cells (HUVECs); experiment: pSMAD1/5 Western blot, BMP9-stimulated HUVECs; format: cell-based; details: 25 μM, 30 min pretreatment, 0.5 ng/mL BMP9 15 min
How it was run: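 HUVECs, about 3 × 10^5 per well, starved overnight in Kaighn's F-12 with 0.5% FBS and 30 μg/mL endothelial cell growth supplement. Pretreated with inhibitors for 30 min, then given 0.5 ng/mL BMP9 for 15 min. Lysed with protease and phosphatase inhibitors. SDS-PAGE immunoblot for pSMAD1/5, SMAD1, SMAD5 and GAPDH, with densitometry. n = 3 biological replicates; one-way ANOVA with Tukey post hoc test.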

WNK1 = WNK1 (Homo sapiens, UniProt Q9H4A3); experiment: ThermoFisher Kd Elect screening; format: binding
Chain of WNK1 (Q9H4A3 whole entry): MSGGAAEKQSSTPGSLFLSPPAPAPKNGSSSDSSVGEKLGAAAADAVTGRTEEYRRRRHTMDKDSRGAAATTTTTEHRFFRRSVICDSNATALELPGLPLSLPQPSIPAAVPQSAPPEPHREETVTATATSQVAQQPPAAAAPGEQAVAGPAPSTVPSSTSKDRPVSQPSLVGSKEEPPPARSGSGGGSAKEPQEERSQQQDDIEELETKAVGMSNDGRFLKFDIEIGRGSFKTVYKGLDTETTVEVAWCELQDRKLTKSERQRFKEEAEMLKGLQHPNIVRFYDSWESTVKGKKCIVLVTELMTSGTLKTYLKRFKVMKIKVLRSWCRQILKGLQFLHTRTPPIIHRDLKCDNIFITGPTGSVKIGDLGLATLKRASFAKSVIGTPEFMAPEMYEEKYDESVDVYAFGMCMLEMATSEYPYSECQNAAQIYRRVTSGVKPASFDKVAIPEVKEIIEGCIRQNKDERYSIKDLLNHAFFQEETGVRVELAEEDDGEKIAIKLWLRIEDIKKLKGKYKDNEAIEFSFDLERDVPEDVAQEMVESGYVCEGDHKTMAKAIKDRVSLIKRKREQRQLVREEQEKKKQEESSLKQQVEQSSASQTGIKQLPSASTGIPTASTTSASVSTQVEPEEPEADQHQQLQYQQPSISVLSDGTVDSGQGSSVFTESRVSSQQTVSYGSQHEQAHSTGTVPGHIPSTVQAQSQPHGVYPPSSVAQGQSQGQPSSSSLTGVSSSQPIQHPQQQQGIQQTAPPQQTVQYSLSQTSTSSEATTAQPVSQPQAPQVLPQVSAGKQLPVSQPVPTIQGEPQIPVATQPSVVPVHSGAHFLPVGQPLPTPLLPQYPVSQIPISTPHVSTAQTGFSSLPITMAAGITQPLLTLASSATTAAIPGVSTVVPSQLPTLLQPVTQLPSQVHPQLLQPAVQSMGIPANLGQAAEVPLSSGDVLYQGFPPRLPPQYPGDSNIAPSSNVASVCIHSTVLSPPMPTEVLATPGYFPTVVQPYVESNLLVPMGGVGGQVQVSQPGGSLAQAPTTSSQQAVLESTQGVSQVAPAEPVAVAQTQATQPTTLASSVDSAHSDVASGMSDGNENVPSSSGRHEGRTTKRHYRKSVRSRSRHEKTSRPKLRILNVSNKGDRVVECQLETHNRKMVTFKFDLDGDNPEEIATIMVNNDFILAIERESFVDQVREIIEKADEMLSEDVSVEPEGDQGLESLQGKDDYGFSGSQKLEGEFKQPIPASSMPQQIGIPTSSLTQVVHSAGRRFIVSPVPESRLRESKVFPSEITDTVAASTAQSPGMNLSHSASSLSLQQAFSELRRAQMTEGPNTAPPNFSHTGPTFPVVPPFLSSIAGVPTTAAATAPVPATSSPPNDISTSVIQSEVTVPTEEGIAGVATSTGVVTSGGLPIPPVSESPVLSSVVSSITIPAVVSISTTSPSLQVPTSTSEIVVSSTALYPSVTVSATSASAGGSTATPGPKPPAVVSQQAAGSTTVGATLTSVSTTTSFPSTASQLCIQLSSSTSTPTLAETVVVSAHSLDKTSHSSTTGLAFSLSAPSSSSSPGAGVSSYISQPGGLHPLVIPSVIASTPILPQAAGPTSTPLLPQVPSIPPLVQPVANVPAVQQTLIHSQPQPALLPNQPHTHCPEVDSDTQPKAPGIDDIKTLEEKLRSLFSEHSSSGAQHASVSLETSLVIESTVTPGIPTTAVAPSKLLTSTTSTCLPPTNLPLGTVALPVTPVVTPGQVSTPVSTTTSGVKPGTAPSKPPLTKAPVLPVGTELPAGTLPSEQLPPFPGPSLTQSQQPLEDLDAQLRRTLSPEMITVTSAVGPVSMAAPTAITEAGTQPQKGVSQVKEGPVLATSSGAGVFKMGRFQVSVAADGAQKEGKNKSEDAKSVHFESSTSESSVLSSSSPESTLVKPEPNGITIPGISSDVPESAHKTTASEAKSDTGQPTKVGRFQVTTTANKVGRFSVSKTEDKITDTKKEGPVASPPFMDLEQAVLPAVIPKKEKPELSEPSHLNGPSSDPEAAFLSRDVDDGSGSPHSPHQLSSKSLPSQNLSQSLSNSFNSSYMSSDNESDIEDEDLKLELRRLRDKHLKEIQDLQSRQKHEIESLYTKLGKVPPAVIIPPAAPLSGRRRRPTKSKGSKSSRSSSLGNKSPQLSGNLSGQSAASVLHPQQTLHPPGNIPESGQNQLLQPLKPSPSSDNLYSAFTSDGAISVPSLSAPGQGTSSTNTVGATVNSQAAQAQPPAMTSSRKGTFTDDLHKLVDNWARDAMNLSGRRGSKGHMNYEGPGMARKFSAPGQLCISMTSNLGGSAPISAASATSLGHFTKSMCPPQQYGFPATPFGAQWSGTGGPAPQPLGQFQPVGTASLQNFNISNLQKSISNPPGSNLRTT

WNK2 = WNK2 (Homo sapiens, UniProt Q9Y3S1); experiment: ThermoFisher Kd Elect screening; format: binding

Compound: CNC(=O)[C@@H]1CC[C@@H](n2c(-c3ccc4cnccc4c3)nc3ccc(C(=O)NCc4ccccc4)cc32)C1 [CDD-1283, N-Benzyl-2-(isoquinolin-6-yl)-1-((1R,3R)-3-(methylcarbamoyl)cyclopentyl)-1H-benzo[d]imidazole-6-carboxamide]
- fold loss of BMPR2 potency (BMPR2 kinase domain [1]): 6.2 fold

Compound: CNC(=O)[C@@H]1CC[C@@H](n2c(-c3ccc4cnccc4c3)nc3ccc(C(=O)NCc4cccc(C(N)=O)c4)cc32)C1 [CDD-1115, N-(3-Carbamoylbenzyl)-2-(isoquinolin-6-yl)-1-((1R,3R)-3-(methylcarbamoyl)cyclopentyl)-1H-benzo[d]imidazole-6-carboxamide]
- melting temperature (Tm) (BMPR2 kinase domain [2]): 67.8 °C
- selectivity over BMPR2 (ACVRL1 (ALK1)): > 100 fold
- selectivity over BMPR2 (ACVR1 (ALK2)): > 100 fold
- selectivity over BMPR2 (BMPR1A (ALK3); ALK3, text): > 555 fold
- selectivity (BMPR1A (ALK3); ALK3 vs BMPR2): >555×
- IC50 (ACVR1B (ALK4)): inactive
- selectivity over BMPR2 (TGFBR1 (ALK5); ALK5, text): > 555 fold
- selectivity (TGFBR1 (ALK5); ALK5 vs BMPR2): >555×
- selectivity over BMPR2 (BMPR1B (ALK6); ALK6, text): > 555 fold
- selectivity (BMPR1B (ALK6); ALK6 vs BMPR2): >555×
- IC50 (TGFBR2): > 1 µM
- selectivity over BMPR2 (TGFBR2; TGFBR2, text): > 555 fold
- selectivity (TGFBR2; TGFBR2 vs BMPR2): >555×
- IC50 (ACVR2A): inactive
- IC50 (ACVR2B): inactive

Compound: Cn1c(-c2ccc3cnccc3c2)nc2ccc(C(=O)NCc3cccc(C(N)=O)c3)cc21 [CDD-1280, N-(3-Carbamoylbenzyl)-2-(isoquinolin-6-yl)-1-methyl-1H-benzo[d]imidazole-6-carboxamide]
- fold loss of BMPR2 potency (BMPR2 kinase domain [1]): 2.7 fold

Compound: CNC(=O)CCc1ccc(C(=O)NCc2cccc(N3CCN(c4nc(Nc5cccc(S(N)(=O)=O)c5)ncc4OC)CC3)c2)cc1 [CDD-1431, N-(3-(4-(5-Methoxy-2-((3-sulfamoylphenyl)amino)pyrimidin-4-yl)piperazin-1-yl)benzyl)-4-(3-(methylamino)-3-oxopropyl)benzamide]
- melting temperature (Tm) (BMPR2 kinase domain [2]): 66.0 °C

Compound: CNC(=O)c1ccc2nc(-c3ccc4cnccc4c3)n([C@@H]3CC[C@@H](C(=O)NC)C3)c2c1 [CDD-1282, 2-(Isoquinolin-6-yl)-N-methyl-1-((1R,3R)-3-(methylcarbamoyl)cyclopentyl)-1H-benzo[d]imidazole-6-carboxamide]
- fold loss of BMPR2 potency (BMPR2 kinase domain [1]): complete loss of potency

Compound: CNC(=O)[C@@H]1CC[C@@H](n2c(-c3cccc(Cl)c3)nc3ccc(C(=O)NCc4cccc(C(N)=O)c4)cc32)C1 [CDD-1284, N-(3-Carbamoylbenzyl)-2-(3-chlorophenyl)-1-((1R,3R)-3-(methylcarbamoyl)cyclopentyl)-1H-benzo[d]imidazole-6-carboxamide]
- fold loss of BMPR2 potency (BMPR2 kinase domain [1]): 160 fold

Compound: CNC(=O)[C@@H]1CC[C@@H](n2c(-c3cc(Cl)cc(Cl)c3)nc3ccc(C(=O)NCc4cccc(C(N)=O)c4)cc32)C1 [CDD-1285, N-(3-Carbamoylbenzyl)-2-(3,5-dichlorophenyl)-1-((1R,3R)-3-(methylcarba-moyl)cyclopentyl)-1H-benzo[d]imidazole-6-carboxamide]
- fold loss of BMPR2 potency (BMPR2 kinase domain [1]): 160 fold

More lines, main results first:

- fold drop in BMPR2 potency (BMPR2 kinase domain [1]; compared to parent CDD-1431): 12 fold
Compound: COc1cnc(Nc2cccc(S(N)(=O)=O)c2)nc1N1CCNCC1 [CDD-1497, 3-((5-Methoxy-4-(piperazin-1-yl)pyrimidin-2-yl)amino)benzenesulfonamide]

- Kd (WNK1): > 3 µM
- Kd (WNK2): > 3 µM
Compound: COc1cnc(Nc2cccc(S(N)(=O)=O)c2)nc1N1CCN(c2ccccc2)C(=O)C1 [CDD-1653, 3-((5-Methoxy-4-(3-oxo-4-phenylpiperazin-1-yl)pyrimidin-2-yl)amino)benzenesulfonamide]
- phosphorylation of SMAD1/5 (pSMAD1/5) [3]: significantly decreased

- fold drop in BMPR2 potency (BMPR2 kinase domain [1]; compared to parent CDD-1431): 2 fold
Compound: COc1cnc(Nc2cccc(S(N)(=O)=O)c2)nc1N1CCN(c2ccccc2)CC1 [CDD-1496, 3-((5-Methoxy-4-(4-phenylpiperazin-1-yl)pyrimidin-2-yl)amino)benzenesulfonamide]
- phosphorylation of SMAD1/5 (pSMAD1/5) [3]: significantly decreased

- fold improved BMPR2 potency (BMPR2 kinase domain [1]; compared to parent CDD-1431): 4 fold
Compound: CCOc1cnc(Nc2cccc(S(N)(=O)=O)c2)nc1N1CCN(c2ccccc2)C(=O)C1 [CDD-1703, 3-((5-Ethoxy-4-(3-oxo-4-phenylpiperazin-1-yl)pyrimidin-2-yl)amino)benzenesulfonamide]
